{"data": "Experimental data of several laboratories", "note": "Each line is one published result; the experiments were not run side by side."}
{"SMILES": "COCCOc1cnc2ccn([C@H](C)c3nnc4c(F)cc(-c5cnn(C)c5)cn34)c(=O)c2c1", "system": "human, plasma", "conditions": "oral, 25 mg, multiple doses, once daily, patients", "quantity": "half-life", "result": "6.3 h"}
{"SMILES": "CC(C)n1cc(C#N)c2cc(-n3cc(C(=O)O)cn3)ccc21", "system": "human, plasma", "conditions": "oral, 200 mg, single dose, fed, healthy volunteers", "quantity": "half-life", "result": "15 h"}
{"SMILES": "COc1ccc([C@@H]2CN(C(=O)[C@@H](O)CO)C[C@@]2(C)[C@@H](C)O)cc1OC1CN(c2ccc(C)cn2)C1", "system": "human, plasma", "conditions": "oral, 0.5 mg, single dose, healthy volunteers", "quantity": "half-life", "result": "11.9 h"}
{"SMILES": "CO[C@@H]1[C@H](OC(=O)N2CC(CCN3CCOCC3)C2)CC[C@]2(CO2)[C@H]1[C@@]1(C)O[C@@H]1CC=C(C)C", "system": "human, plasma", "conditions": "subcutaneous, 2.4 mg, single dose, healthy volunteers", "quantity": "half-life", "result": "0.69 h"}
{"SMILES": "CC[C@H](C)[C@H](NC(=O)[C@H](CCC(=O)O)NC(=O)[C@H](CO)NC(=O)[C@@H](NC(=O)[C@@H](N)CO)C(C)C)C(=O)N[C@@H](CCC(N)=O)C(=O)N[C@@H](CC(C)C)C(=O)N[C@@H](CCSC)C(=O)N[C@@H](Cc1cnc[nH]1)C(=O)N[C@@H](CC(N)=O)C(=O)N[C@@H](CC(C)C)C(=O)NCC(=O)N[C@@H](CCCCN)C(=O)N[C@@H](Cc1cnc[nH]1)C(=O)N[C@@H](CC(C)C)C(=O)N[C@@H](CC(N)=O)C(=O)N[C@@H](CO)C(=O)N[C@@H](CCSC)C(=O)N[C@@H](CCC(=O)O)C(=O)N[C@@H](CCCN=C(N)N)C(=O)N[C@H](C(=O)N[C@@H](CCC(=O)O)C(=O)N[C@@H](Cc1c[nH]c2ccccc12)C(=O)N[C@@H](CC(C)C)C(=O)N[C@@H](CCCN=C(N)N)C(=O)N[C@@H](CCCCN)C(=O)N[C@@H](CCCCN)C(=O)N[C@@H](CC(C)C)C(=O)N[C@@H](CCC(N)=O)C(=O)N[C@@H](CC(=O)O)C(=O)N[C@H](C(=O)N[C@@H](Cc1cnc[nH]1)C(=O)N[C@@H](CC(N)=O)C(=O)N[C@@H](Cc1ccccc1)C(=O)O)C(C)C)C(C)C", "assay": "chemical stability, HPLC", "system": "aqueous buffer", "conditions": "0.5 mg/mL, 10 min, pH 6.5", "quantity": "compound remaining", "result": "100%"}
{"SMILES": "CC(=O)N[C@@H](Cc1ccccc1)C(=O)N[C@@H](Cc1ccccc1)C(=O)N1CCC[C@H]1C(=O)N[C@@H](CC(C)C)C(=O)NCC(=O)N[C@@H](CC(C)C)C(=O)N[C@@H](C)C(=O)NCC(=O)N[C@@H](CC(=O)O)C(=O)N[C@@H](CC(=O)O)C(=O)O", "assay": "chemical stability", "system": "human, plasma", "conditions": "1 mM, pH 7.4", "quantity": "half-life", "result": "20.7 h"}
{"SMILES": "CC(C)(C)c1ccc(O)c(CN(Cc2cc(C(C)(C)C)ccc2O)C2CCC(NC(N)=O)CC2)c1 (stereo not shown)", "system": "male C57BL/6 mouse, plasma", "conditions": "intraperitoneal, 10 mg/kg, single dose", "quantity": "Vd", "result": "3.7 L"}
{"SMILES": "CC[C@H](C)[C@@H]1NC(=O)[C@@](C)(NC(=O)[C@H](CCCNC(=N)N)NC(=O)[C@H](CC(C)C)NC(=O)[C@@H](NC(=O)[C@H](CCC(N)=O)NC(=O)[C@H](CC(C)C)NC(C)=O)[C@@H](C)O)CCCC=CCCC[C@@](C)(C(=O)N[C@@H](CC(C)C)C(=O)N[C@@H](Cc2ccc3ccccc3c2)C(N)=O)NC(=O)[C@H](CCCNC(=N)N)NC(=O)[C@H](CCC(N)=O)NC1=O", "system": "male BALB/c mouse, plasma", "conditions": "intravenous, 15 mg/kg", "quantity": "Vd", "result": "0.0946 L/kg"}
{"SMILES": "CC(=O)OCOC(=O)C1CC(C)(C)N([O])C1(C)C (stereo not shown)", "assay": "chemical stability", "system": "bovine, serum", "quantity": "half-life", "result": "0.567 h"}
{"SMILES": "CC(C)(O)c1ccccc1-c1ccc2[nH]c(/C=C/c3ccc(C(F)(F)F)cc3)nc2c1", "system": "male human, plasma", "conditions": "oral, 5 mg, single dose, fasted, healthy volunteers", "quantity": "half-life", "result": "29.9 h"}
